The subject of assay [1] is Vibrio parahaemolyticus. Kind of assay: Antibacterial activity against Vibrio parahaemolyticus ATCC 17802 by microplate assay. Format: functional, organism-based.
The test system of assay [2] is Staphylococcus aureus. Kind of assay: Antibacterial activity against methicillin-resistant Staphylococcus aureus ATCC 33591 by microplate assay. Format: functional, organism-based. The essentials: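 MRSA (ATCC 33591) was one strain in a panel of six pathogenic bacteria: four general and two marine Vibrio. Assayed by the microplate method, with ciprofloxacin as positive control.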

In assay [3] the test system is HeLa. The experiment in a line: Cytotoxicity against human HeLa cells measured after 7 days by MTT assay. The class given is functional, cell-based.
The subject of assay [4] is A549. The experiment in a line: Cytotoxicity against human A549 cells measured after 7 days by MTT assay. The class given is functional, cell-based.
Assay [5] deals with Vibrio alginolyticus. Kind of assay: Antibacterial activity against Vibrio alginolyticus ATCC 17749 by microplate assay. The class given is functional, organism-based. The note with it: NBRC 15630 = ATCC 17749.
For assay [6], the system named is Bacillus cereus. The experiment in a line: Antibacterial activity against Bacillus cereus ATCC 11778 by microplate assay. The class given is functional, organism-based.
The test system of assay [7] is Escherichia coli. The experiment in a line: Antibacterial activity against Escherichia coli ATCC 25922 by microplate assay. Format: functional, organism-based.
Assay [8] has as its system RAW264.7. Kind of assay: Inhibition of LPS-induced nitric oxide production in mouse RAW264.7 cells preincubated for 30 mins followed by LPS-stimulation and measured after 24 hrs by Griess assay. The class given is functional, cell-based. The essentials:
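RAW264.7 macrophages seeded at 50 000 cells/well and grown 24 h, then exposed to compound for 30 min at 37 °C before LPS (100 ng/mL) co-incubation for 24 h. Nitrite in supernatant measured by Griess reagent (10 min mixing), absorbance 540 nm. Compounds from 10 mM DMSO stocks; final DMSO ≤0.1%. Dexamethasone positive control. Triplicate runs; IC50 calculated.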

The subject of assay [9] is Staphylococcus aureus. The experiment in a line: Antibacterial activity against Staphylococcus aureus ATCC 25923 by microplate assay. The class given is functional, organism-based.
The subject of assay [10] is HepG2. The experiment in a line: Cytotoxicity against human HepG2 cells measured after 7 days by MTT assay. The class given is functional, cell-based. (Formazan colour is commonly taken as a measure of viable cells.)
Assay [11] concerns Helicoverpa armigera. Kind of assay: Insecticidal activity against Helicoverpa armigera hubner measured every other day for 8 days starting from 2 days post dosing. Format: functional, organism-based. The essentials: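 Neonate H. armigera larvae fed artificial diet dosed with serial dilutions of compound (1 mg/mL in DMSO) at 200, 100, 50, 25 and 12.5 μL/well in six-well plates; three groups of three larvae, 3 replicates per treatment. Held at 25 ± 1 °C, 80% relative humidity. Dead larvae counted on days 2, 4, 6, 8. DMSO negative, azadirachtin positive, plain diet blank controls.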

Assay [12] has as its system Caenorhabditis elegans. Kind of assay: Insecticidal activity against Caenorhabditis elegans measured at 12 […]. The class given is functional, organism-based. In a few lines: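 L1 C. elegans (30−40 worms/well) in S medium with E. coli OP50 and chloramphenicol, exposed to compound at 40, 20, 10, 5, 1 and 0 μg/mL diluted in filter-sterilized M-9; 3 replicates per treatment. Plates sealed, kept at 24 °C for 60 h in the dark; dead larvae counted at 12, 24, 36, 48, 60. M-9 negative control, levamisole 1 mg/mL positive control.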

Consider 16 molecules from ChEMBL document CHEMBL4316638, “Bioactive Meroterpenoids and Isocoumarins from the Mangrove-Derived Fungus Penicillium sp. TGM112” (J Nat Prod, 2019).

A word on the IC50: it is the concentration needed to halve the response being measured. High values mean weaker potency, low ones greater potency. For orientation: EC50 means the concentration needed to bring the measured effect to its halfway point.

Converted amounts (≈) assume the structure as drawn. The source made the active and inactive calls. The rule behind the calls is not given here.

Take `COc1ccc2c(c1O)C(=O)O[C@H](CCCO)C2`: the result in [1], in assay [2], in assay [3], in [4], in assay [5] and in assay [6] was inactive. Moreover, the outcome in assay [7], in assay [9] and in assay [10] was inactive. For the same molecule, the inhibition result in assay [8] is “inactive”.
`CC(=O)CCC[C@@H]1C[C@@H]2C[C@@H](O)CC(O)=C2C(=O)O1` returned an IC50 in [11] of 200 µg/mL (≈ 745 µM). Besides, the outcome in [1], in assay [2], in assay [3], in [4], in assay [5] and in assay [6] was inactive. For the same molecule, the result in assay [7], in assay [9] and in assay [10] was inactive. In addition, the inhibition result in assay [8] is “inactive”.
As for `C[C@H](O)CCC[C@@H]1C[C@@H]2C[C@@H](O)CC(O)=C2C(=O)O1`, the half-maximal inhibitory concentration (IC50) in assay [11] stood at 200 µg/mL (≈ 740 µM). The outcome in assay [1], in assay [2], in assay [3], in assay [4], in assay [5] and in [6] was inactive. Besides, the result in assay [7], in [9] and in assay [10] was inactive. In assay [8], the inhibition result was “inactive”.
Turning to `c1ccc([C@H]2CN3CCSC3=N2)cc1` [LEVAMISOLE], a half-maximal effect in assay [12] (EC50) was put at 4.8 µg/mL (≈ 23.5 µM).
Molecule `C=C1[C@@]23C(=O)O[C@H](C)[C@@]2(O)C(=O)O[C@]1(C)[C@@H](OC(C)=O)C1=C(C)[C@]2(CCC(=O)OC2(C)C)CC[C@@]13C` showed an IC50 in [11] of 50 µg/mL (≈ 99.5 µM). The outcome in assay [1], in [2], in assay [3], in assay [4], in assay [5] and in assay [6] was inactive. Moreover, the outcome in assay [7], in assay [9] and in assay [10] was inactive. For the same molecule, the inhibition result in assay [8] is “inactive”.
On to `CC(=O)CCC[C@@H]1Cc2cccc(O)c2C(=O)O1`, for which the outcome in assay [1], in assay [2], in assay [3], in assay [4], in assay [5] and in assay [6] was inactive. Besides, the result in assay [7], in [9] and in [10] was inactive. In addition, the inhibition result in [8] was “inactive”.
The molecule `C/C=C(\C)C(=O)O[C@H]1C[C@@H](OC(C)=O)[C@@]2(C(=O)OC)CO[C@H]3[C@@H](O)[C@@](C)([C@]45O[C@@]4(C)[C@H]4C[C@@H]5O[C@@H]5OC=C[C@@]54O)[C@H]4[C@]1(CO[C@]4(O)C(=O)OC)[C@@H]32` [AZADIRACTIN] yielded an IC50 in assay [11] of 25 µg/mL (≈ 34.7 µM).
For `C=C1[C@]2(C)C(=O)[C@]3(O)[C@@H](C)OC(=O)[C@]13[C@@]1(C)CC[C@@]3(C=CC(=O)OC3(C)C)C(C)=C1[C@@H]2OC(C)=O`, the outcome in [1], in [2], in assay [3], in [4], in assay [5] and in assay [6] was inactive. The result in assay [7], in assay [9] and in [10] was inactive. For the same molecule, the inhibition entry in [8] is “inactive”.
Turning to `CC(=O)OCCC[C@@H]1Cc2cccc(O)c2C(=O)O1`, the outcome in [1], in assay [2], in [3], in assay [4], in [5] and in assay [6] was inactive. Besides, the outcome in [7], in assay [9] and in assay [10] was inactive. Moreover, in assay [8], the inhibition result is “inactive”.
Consider `C[C@@H](O)CCC[C@H]1OC(=O)c2c(O)cccc2[C@@H]1O`, for which, in assay [11], the IC50 worked out at 100 µg/mL (≈ 376 µM). For the same molecule, the outcome in [1], in assay [2], in [3], in assay [4], in [5] and in [6] was inactive. The result in assay [7], in assay [9] and in assay [10] was inactive. For the same molecule, the inhibition entry in assay [8] was “inactive”.
On to `COc1c(O)ccc2c1C(=O)O[C@H](CCC[C@@H](C)O)C2`, for which the result in assay [1], in [2], in assay [3], in [4], in [5] and in [6] was inactive. The result in assay [7], in assay [9] and in assay [10] was inactive. Moreover, in assay [8], the inhibition entry is “inactive”.
In the case of `O=C1O[C@H](CCCO)Cc2cccc(O)c21`, the result in assay [1], in assay [2], in assay [3], in [4], in [5] and in [6] was inactive. Further, the result in [7], in assay [9] and in [10] was inactive. Moreover, the inhibition entry in assay [8] was “inactive”.
The molecule `C[C@@H](O)CCC[C@@H]1Cc2c(O)ccc(O)c2C(=O)O1` yielded an IC50 in [11] of 100 µg/mL (≈ 376 µM). Also, the result in assay [1], in assay [2], in [3], in assay [4], in [5] and in [6] was inactive. Further, the outcome in assay [7], in assay [9] and in [10] was inactive. The inhibition result in assay [8] was “inactive”.
In turn, `COC(=O)CC[C@@H]1Cc2ccc(O)c(OC)c2C(=O)O1` showed an IC50 in assay [11] of 200 µg/mL (≈ 714 µM). Further, the result in assay [1], in [2], in assay [3], in [4], in assay [5] and in assay [6] was inactive. In addition, the result in assay [7], in assay [9] and in assay [10] was inactive. Also, in assay [8], the inhibition entry was “inactive”.
`COc1c(O)ccc2c1C(=O)O[C@H](CCCC(C)=O)C2`: the result in assay [1], in [2], in assay [3], in assay [4], in [5] and in assay [6] was inactive. Also, the result in [7], in [9] and in assay [10] was inactive. Besides, in [8], the inhibition result was “inactive”.
`C=C1[C@@]23C(=O)O[C@H](C)[C@]24O[C@@]2(C(=C)[C@]5(CCC(=O)OC5(C)C)C[C@@H](O)[C@]32C)[C@H](OC(C)=O)[C@@]1(C)OC4=O` had an IC50 in assay [11] of 50 µg/mL (≈ 96.8 µM). Further, the result in assay [1], in [2], in [3], in assay [4], in assay [5] and in assay [6] was inactive. The result in assay [7], in assay [9] and in assay [10] was inactive. The inhibition entry in assay [8] is “inactive”.
